# Source: ChEMBL document CHEMBL4152217, “Quinonoid compounds via reactions of lawsone and 2-aminonaphthoquinone with α-bromonitroalkenes and nitroallylic acetates: Structural diversity by C-ring modification and cytotoxic evaluation against cancer cells” (Eur J Med Chem, 2018)
# What was measured:
# PC-3 = assay: Cytotoxicity against human PC3 cells assessed as reduction in cell viability after 72 hrs by MTT assay; assay type: functional, cell-based; conditions: PC-3, 72 h
# Outline: (§1)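 MTT viability assay. Cancer lines grown in RPMI 1640 and L929 fibroblasts in DMEM, each with 10% FBS, 2 mM glutamine, penicillin/streptomycin, 37 °C, 5% CO2. PBMC were taken from healthy donors by density-gradient centrifugation, kept in RPMI with 20% FBS and stimulated with 2% phytohemagglutinin. Cells were exposed 72 h (0.01–27.32 µM). MTT 0.5 mg/mL for 3 h, absorbance read at 550 nm. IC50 with 95% CI from nonlinear regression; triplicate, ≥3 independent experiments.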
# HCT-116 [1] = assay: Cytotoxicity against human HCT116 cells assessed as reduction in cell viability after 72 hrs by MTT assay; assay type: functional, cell-based; conditions: HCT-116, 72 h; outline: as §1
# HL-60 = assay: Cytotoxicity against human HL60 cells assessed as reduction in cell viability after 72 hrs by MTT assay; assay type: functional, cell-based; conditions: HL-60, 72 h; outline: as §1
# SF-295 = assay: Cytotoxicity against human SF295 cells assessed as reduction in cell viability after 72 hrs by MTT assay; conditions: SF-295, 72 h
# NCI-H460 = assay: Cytotoxicity against human NCI-H460 cells assessed as reduction in cell viability after 72 hrs by MTT assay; conditions: NCI-H460, 72 h
# L929 = assay: Cytotoxicity against mouse L929 cells assessed as reduction in cell viability after 72 hrs by MTT assay; assay type: cell-based; conditions: L929, 72 h; outline: as §1
# PBMC = assay: Cytotoxicity against human PBMC cells assessed as reduction in cell viability after 72 hrs by MTT assay
# OVCAR-8 = assay: Cytotoxicity against human OVCAR8 cells assessed as reduction in cell viability after 72 hrs by MTT assay; conditions: OVCAR-8, 72 h
# MX1 = assay: Cytotoxicity against human MX1 cells assessed as reduction in cell viability after 72 hrs by MTT assay; conditions: MX1, 72 h
# Jurkat = assay: Cytotoxicity against human Jurkat cell viability after 72 hrs by MTT assay
# [2] = Selectivity index, ratio of IC50 for human PBMC cells to IC50 for human NCI-H460 cells; assay type: toxicity; conditions: PBMC cells versus NCI-H460 cells
# HCT-116 [3] = assay: Induction in oxidative stress in human HCT116 cells assessed as increase in nitrite level after 24 hrs by Griess reagent based assay; assay type: functional, cell-based
# Outline: (§2)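 HCT-116 cells were treated 24 h. Culture supernatant was mixed 1:1 with Griess reagent (sulfanilamide/N-(1-naphthyl)ethylenediamine in H3PO4) for 10 min at room temperature, and absorbance read at 560 nm. Nitrate/nitrite was quantified against a NaNO2 standard curve (0.75–100 µM). Vehicle was the negative control and H2O2 10 µM the positive control; three independent experiments, mean ± S.E.M.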
# HCT-116 [4] = assay: Induction in oxidative stress in human HCT116 cells assessed as nitrite level at 5 uM after 24 hrs by Griess reagent based assay; assay type: functional; outline: as §2
# HCT-116 [5] = assay: Induction in oxidative stress in human HCT116 cells assessed as nitrite level at 10 uM after 24 hrs by Griess reagent based assay; assay type: functional; outline: as §2
# HCT-116 [6] = assay: Induction of DNA damage in human HCT116 cells assessed as DNA damage index at 5 uM after 24 hrs by ethidium bromide staing based flurescence microscopic analysis (8.3 +/- 0.88); assay type: functional
# HCT-116 [7] = assay: Induction of DNA damage in human HCT116 cells assessed as DNA damage index at 10 uM after 24 hrs by ethidium bromide staing based flurescence microscopic analysis (8.3 +/- 0.88); assay type: functional
Structure (SMILES),IC50 (PC-3),IC50 (HCT-116 [1]),IC50 (HL-60),IC50 (SF-295),IC50 (NCI-H460),IC50 (L929),IC50 (PBMC),IC50 (OVCAR-8),IC50 (MX1),IC50 (Jurkat),selectivity ratio [2],Activity (HCT-116 [3]),Activity (HCT-116 [4]),Activity (HCT-116 [5]),Activity_index (HCT-116 [6]),Activity_index (HCT-116 [7])
O=C1c2ccccc2C(=O)c2c(-c3cccs3)coc21,4.85 µM,5.17 µM,3.28 µM,4.96 µM,5.67 µM,> 17.9 µM,> 17.9 µM,5.39 µM,4.92 µM,4.21 µM,–,–,–,–,–,–
CSc1ccc(-c2coc3c2C(=O)c2ccccc2C3=O)cc1,2.49 µM,6.03 µM,3.09 µM,3.43 µM,4.68 µM,> 15.6 µM,> 15.6 µM,4.09 µM,4.74 µM,2.18 µM,–,–,–,–,–,–
COc1ccc(-n2cc(-c3ccc(Cl)cc3)c3c2C(=O)c2ccccc2C3=O)cc1,8.66 µM,8.88 µM,3.15 µM,4.28 µM,3.81 µM,> 12.1 µM,> 12.1 µM,–,–,–,> 3.1,–,–,–,–,–
O=C1c2ccccc2C(=O)c2c(-c3ccccc3[N+](=O)[O-])coc21,1.59 µM,1.28 µM,1.66 µM,2.94 µM,2.53 µM,> 15.7 µM,> 15.7 µM,2.25 µM,2.85 µM,1.47 µM,–,–,–,–,–,–
O=C1c2ccccc2C(=O)c2c(-c3ccc(F)cc3)coc21,3.97 µM,6.02 µM,3.28 µM,6.33 µM,4.34 µM,13.6 µM,> 17.1 µM,5.43 µM,5.2 µM,3.45 µM,–,–,–,–,–,–
O=C1c2ccccc2C(=O)c2c(-c3cccc4c3OCO4)coc21,2.54 µM,2.76 µM,2.23 µM,3.71 µM,3.61 µM,> 15.7 µM,> 15.7 µM,3.08 µM,2.92 µM,2.04 µM,–,Dose-dependent effect,5.33 µM,8.33 µM,42.88,82.77
O=C1c2ccccc2C(=O)c2c(-c3cccc4ccccc34)coc21,1.82 µM,6.17 µM,2.37 µM,4.44 µM,3.79 µM,13 µM,> 15.4 µM,3.88 µM,3.3 µM,2.09 µM,–,–,–,–,–,–
